ChEMBL document CHEMBL1165974, “Novel pyrazole derivatives: synthesis and evaluation of anti-angiogenic activity” (Bioorg Med Chem, 2010)
Activity calls are given as the source filed them. The rule behind the calls is not given here.

Experiments:
[1] = Antiangiogenic activity in MAEC assessed as inhibition of cell proliferation after 5 days by Coulter counting analysis; format: functional; settings: Mus musculus, 120 h
How it was run: (§1)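 Cells seeded at 10,000 cells per cm2; after 16 h given fresh medium containing test compounds. Trypsinized on day 5 and counted by Coulter counter. […] Tumour lines kept in DMEM with 10 mM Hepes and 10% FBS.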

[2] = Antiangiogenic activity in BAEC assessed as inhibition of cell proliferation after 5 days by Coulter counting analysis; format: functional, cell-based; settings: Bos taurus, 120 h; how it was run: as §1
[3] = species: Gallus gallus; assay: Antiangiogenic activity in chicken embryo chorioallantoic membrane model assessed as inhibition of VEGF-induced angiogenesis at 50 nmol after 2 days by photographic analysis
[4] = system: MCF7; assay: Cytostatic activity against human MCF7 cells after 5 days by Coulter counting analysis; format: functional, cell-based; settings: MCF7, 120 h; how it was run: as §1
[5] = system: HeLa; assay: Cytostatic activity against human HeLa cells after 5 days by Coulter counting analysis; format: functional, cell-based; settings: 120 h; how it was run: as §1
[6] = species: Gallus gallus; assay: Antiangiogenic activity in chicken embryo chorioallantoic membrane model assessed as complete inhibition of VEGF-induced angiogenesis at 50 nmol after 2 days by photographic analysis
[7] = Antiangiogenic activity in MAEC assessed as inhibition of cell migration-associated wound closure at 50 uM after 8 hrs imaging analysis; format: functional; settings: Mus musculus
How it was run: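 Confluent MAEC monolayers wounded with a 1.0-mm wide tip, then incubated in fresh medium with 10% FCS plus compound (10 and 50 μM). At 8 h, wounds photographed; cells invading the wound quantified by computerized analysis of digitized images. Results as mean ± SEM.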

IC50 [4] [µM]	IC50 [5] [µM]	SMILES	IC50 [1] [µM]	IC50 [2] [µM]	inhibition [3]	inhibition [6]	inhibition at 50 µM [7] [%]
		O=C(O)/C=C/c1cn(-c2ccc(O)cc2)nc1-c1ccc(O)cc1	> 100				
24	39	O=Cc1cn(-c2ccc(O)cc2)nc1-c1ccc(O)c(O)c1	12	17	Toxic		
		O=C(O)/C=C/c1cn(-c2ccc(O)cc2)nc1-c1cccc(O)c1	> 100				
29	37	O=Cc1cn(-c2ccc(O)cc2)nc1-c1cccc(O)c1	42	29	50%		
5.8	8.9	O=c1c2cn(-c3ccc(O)cc3)nc2c2ccccc2n1O	7	4.6	Active		
47	79	O=Cc1cn(-c2ccc(O)cc2)nc1-c1ccccc1	> 100	64	inactive		
		CCOC(=O)/C=C/c1cn(-c2ccc(O)cc2)nc1-c1ccc(O)cc1	25				
		O=C(O)/C=C/c1cn(-c2ccc(O)cc2)nc1-c1ccccc1	> 100				
		CCOC(=O)/C=C/c1cn(-c2ccc(O)cc2)nc1-c1cccc(O)c1	14				
		O=c1c2cn(-c3ccc(O)cc3)nc2c2c(O)ccc(O)c2n1O			Active		
26	37	O=c1c2cn(-c3ccc(O)cc3)nc2c2cc(O)ccc2n1O	25	38	64%	Active	76
38	37	O=Cc1cn(-c2ccc(O)cc2)nc1-c1ccc(O)cc1	44	32	48%		
		CCOC(=O)/C=C/c1cn(-c2ccc(O)cc2)nc1-c1ccc(O)c(O)c1	6.2				
25	38	O=c1c2cn(-c3ccc(O)cc3)nc2c2ccc(O)cc2n1O	42	52	Active		
		O=C(O)/C=C/c1cn(-c2ccc(O)cc2)nc1-c1ccc(O)c(O)c1	> 100				
≥ 100	≥ 100	O=Cc1cn(-c2ccc(O)cc2)nc1-c1cc(O)ccc1O	43	≥ 100	Toxic		
		O=C(O)/C=C/c1cn(-c2ccc(O)cc2)nc1-c1cc(O)ccc1O	> 100				
		O=c1c2cn(-c3ccc(O)cc3)nc2c2cc(O)c(O)cc2n1O			Active		
		CCOC(=O)/C=C/c1cn(-c2ccc(O)cc2)nc1-c1cc(O)ccc1O	12				
		CCOC(=O)/C=C/c1cn(-c2ccc(O)cc2)nc1-c1ccccc1	29				
